Experimental findings from ChEMBL document CHEMBL4038305, “Benzoxaborole Antimalarial Agents. Part 5. Lead Optimization of Novel Amide Pyrazinyloxy Benzoxaboroles and Identification of a Preclinical Candidate” (J Med Chem, 2017) are described below.

The subject of data set [1] is Plasmodium berghei. The data set can be described thus: Antimalarial activity against Plasmodium berghei infected in Swiss Webster mouse assessed as mouse survival rate at 100 mg/kg administered once daily via oral gavage for 4 consecutive days beginning 1 hr after infection measured on day 18 post infection relative to control. Type of data set: functional. The procedure, abridged: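 Mice given an intraperitoneal injection of P. berghei-infected erythrocytes taken from a previously infected animal. Oral dosing once daily for 4 consecutive days, starting 1 h after infection. Vehicle: polyethylene glycol 300/propylene glycol/water (weight ratio 55/25/20). Percent survival recorded daily from day 4 to day 20. Chloroquine 30 mg/kg and vehicle-only groups served as controls.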

The nature of data set [2]: Tmax in Sprague-Dawley rat plasma at 5 mg/kg, po via gavage by HPLC/MS analysis. The format is ADME, organism-based.
The nature of data set [3]: Oral bioavailability in Sprague-Dawley rat at 5 mg/kg by HPLC/MS analysis. As to conditions: in vivo. The format is ADME, organism-based. The procedure, abridged:
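Female CD-1 mice, male SD rats or beagle dogs given 5 mg/kg by iv injection or oral gavage. Formulation was PEG300/propylene glycol/water 55/25/20, pH 6. Blood samples analysed by HPLC–MS/MS; parameters include AUC0-inf extrapolated to infinity and terminal half-life.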

Data set [4] can be described thus: Clearance in Beagle dog at 5 mg/kg, iv by HPLC/MS analysis. The conditions noted are these: in vivo. The format is ADME, organism-based, Canis lupus familiaris. The procedure, abridged:
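Female CD-1 mice, male SD rats and beagle dogs received 5 mg/kg either iv or by oral gavage. Vehicle was PEG 300/propylene glycol/water (55/25/20, pH 6). Blood was sampled and drug measured by HPLC-MS/MS.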

Data set [5] is described as follows: AUC (0 to infinity) in Sprague-Dawley rat at 5 mg/kg, iv by HPLC/MS analysis. The format is ADME, organism-based. The arrangement: dose 5 mg/kg, route intravenous, time infinity. As to conditions: in vivo.
Data set [6] is described as follows: Terminal half life in Sprague-Dawley rat at 5 mg/kg, iv by HPLC/MS analysis. Type of data set: ADME, organism-based. The conditions noted are these: in vivo, read-out: beta t1/2 (converted).
Data set [7] concerns Plasmodium berghei. As to the kind of experiment: Antimalarial activity against Plasmodium berghei infected in Swiss Webster mouse assessed as mouse survival rate at 3.7 mg/kg administered once daily via oral gavage for 4 consecutive days beginning 1 hr after infection measured on day 8 post infection relative to control. The format is functional. The procedure, abridged:
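P. berghei-infected erythrocytes taken from a previously infected mouse were injected intraperitoneally. Oral dosing, once daily for 4 consecutive days, began 1 h after infection, in polyethylene glycol 300/propylene glycol/water (55/25/20 by weight). Chloroquine at 30 mg/kg was the positive control, with a vehicle-only group. Percent survival was recorded daily from day 4 to day 20.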

Data set [8] deals with Plasmodium falciparum. As to the kind of experiment: Antimalarial activity against Plasmodium falciparum NF54 infected in human erythrocytes assessed as reduction in [3H]-hypoxanthine incorporation preincubated for 24 hrs followed by [3H]-hypoxanthine addition measured after 24 hrs by scintillation counting method. The format is functional, cell-based.
For data set [9], the system named is Plasmodium falciparum. The data set can be described thus: Antimalarial activity against Plasmodium falciparum HB3 infected in human erythrocytes assessed as reduction in [3H]-hypoxanthine incorporation preincubated for 24 hrs followed by [3H]-hypoxanthine addition measured after 24 hrs by scintillation counting method. Type of data set: functional, cell-based.

The subject of data set [10] is Plasmodium falciparum. As to the kind of experiment: Antimalarial activity against Plasmodium falciparum TM90C2A infected in human erythrocytes assessed as reduction in [3H]-hypoxanthine incorporation preincubated for 24 hrs followed by [3H]-hypoxanthine addition measured after 24 hrs by scintillation counting method. The format is functional, cell-based.
In data set [11] the test system is Plasmodium falciparum. As to the kind of experiment: Antimalarial activity against Plasmodium falciparum V1/S infected in human erythrocytes assessed as reduction in [3H]-hypoxanthine incorporation preincubated for 24 hrs followed by [3H]-hypoxanthine addition measured after 24 hrs by scintillation counting method. The format is functional, cell-based.
The test system of data set [12] is Plasmodium falciparum. As to the kind of experiment: Antimalarial activity against intraerythrocytic stage of Plasmodium falciparum assessed as parasite reduction ratio at 100 times IC50 preincubated for 24 hrs followed by [3H]-hypoxanthine addition measured after 24 hrs by scintillation counting method. Type of data set: functional. A digest of the protocol:
(§1)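 In vitro P. falciparum parasite reduction ratio assay run at 10×, 30× and 100× IC50. Derived parameters: lag phase (time to maximal killing), PRR (parasites killed per life cycle) and PCT99.9% (time to clear 99.9% of the initial parasite population).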

The test system of data set [13] is Plasmodium falciparum. As to the kind of experiment: Antimalarial activity against intraerythrocytic stage of Plasmodium falciparum assessed as time required to clear 99.9% of initial parasite population at 30 times IC50 preincubated for 24 hrs followed by [3H]-hypoxanthine addition measured after 24 hrs by scintillation counting method. The format is functional. The procedure, abridged: as §1

Data set [14] deals with Salmonella typhimurium. The data set can be described thus: Genotoxicity in Salmonella typhimurium TA98 assessed as number of revertants per plate at 150 ug/plate in absence of rat liver S9 fraction by Ames test (reference value: 14 +/- 6). The format is toxicity. As to conditions: salmonella enterica subsp. enterica serovar typhimurium.
For data set [15], the system named is Salmonella typhimurium. The data set can be described thus: Genotoxicity in Salmonella typhimurium TA1535 assessed as number of revertants per plate at 50 ug/plate in absence of rat liver S9 fraction by Ames test (reference value: 10 +/- 3). The conditions noted are these: salmonella enterica subsp. enterica serovar typhimurium. Type of data set: toxicity. On the technique in general: The Ames test uses bacterial strains that need an amino acid and regain growth without it when mutated back.

Data set [16] has as its system Salmonella typhimurium. The data set can be described thus: Genotoxicity in Salmonella typhimurium TA1535 assessed as number of revertants per plate at 150 ug/plate in absence of rat liver S9 fraction by Ames test (reference value: 10 +/- 3). Type of data set: toxicity. As to conditions: salmonella enterica subsp. enterica serovar typhimurium.
Data set [17] has as its system Salmonella typhimurium. As to the kind of experiment: Genotoxicity in Salmonella typhimurium TA1535 assessed as number of revertants per plate at 50 ug/plate in presence of rat liver S9 fraction by Ames test (reference value: 10). The format is toxicity. As to conditions: salmonella enterica subsp. enterica serovar typhimurium.
For data set [18], the system named is Salmonella typhimurium. The data set can be described thus: Genotoxicity in Salmonella typhimurium TA1537 assessed as number of revertants per plate at 500 ug/plate in absence of rat liver S9 fraction by Ames test (reference value: 19 +/- 9). The conditions noted are these: salmonella enterica subsp. enterica serovar typhimurium. Type of data set: toxicity.

Data set [19] relates to Salmonella typhimurium. As to the kind of experiment: Genotoxicity in Salmonella typhimurium TA1537 assessed as number of revertants per plate at 5000 ug/plate in absence of rat liver S9 fraction by Ames test (reference value: 19 +/- 9). The format is toxicity. As to conditions: salmonella enterica subsp. enterica serovar typhimurium.
The subject of data set [20] is Lymphocyte. As to the kind of experiment: Genotoxicity in human lymphocytes assessed as replication index at 160 ug/mL after 3 hrs in absence of rat liver S9 fraction by micronucleus assay relative to control. Type of data set: toxicity, cell-based. The procedure, abridged: (§2)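 Human lymphocytes exposed for 3 h with or without rat liver S9, or 28 h without S9, with 1% DMSO as vehicle control. Replication index = (binucleated + 2 × multinucleated cells)/total cells. Cytotoxicity (%) = 100 − (RI treated/RI vehicle) × 100.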

Data set [21] concerns Escherichia coli. The data set can be described thus: Genotoxicity in Escherichia coli WP2uvrA assessed as number of revertants per plate at 15 ug/plate in absence of rat liver S9 fraction by Ames test (reference value: 45 +/- 9). The format is toxicity.
Data set [22] has as its system Escherichia coli. The data set can be described thus: Genotoxicity in Escherichia coli WP2uvrA assessed as number of revertants per plate at 50 ug/plate in absence of rat liver S9 fraction by Ames test (reference value: 45 +/- 9). Type of data set: toxicity.
Data set [23] concerns Escherichia coli. The data set can be described thus: Genotoxicity in Escherichia coli WP2uvrA assessed as number of revertants per plate at 150 ug/plate in absence of rat liver S9 fraction by Ames test (reference value: 45 +/- 9). Type of data set: toxicity.
Data set [24] relates to Escherichia coli. The data set can be described thus: Genotoxicity in Escherichia coli WP2uvrA assessed as number of revertants per plate at 150 ug/plate in presence of rat liver S9 fraction by Ames test (reference value: 42 +/- 6). The format is toxicity.
Data set [25] relates to Lymphocyte. As to the kind of experiment: Genotoxicity in human lymphocytes assessed as replication index at 80 ug/mL after 3 hrs in presence of rat liver S9 fraction by micronucleus assay relative to control. As to conditions: s9, 3 h. The format is toxicity, cell-based. The procedure, abridged: as §2
In a further data set the test system is Rattus norvegicus. The data set can be described thus: Genotoxicity in rat assessed as micronucleated polychromatic erythrocytes in bone marrow at 500 mg/kg administered via oral gavage measured after 24 hrs post dose by micronucleus assay (reference value: 0.07 +/- 0.05%). Type of data set: toxicity, organism-based. As to conditions: in vivo.

On to `Cc1c(Oc2cnc(C(=O)N3CC(O)(C(C)C)C3)cn2)ccc2c1B(O)OC2`, for which the survival at 100 mg/kg in the data set on Plasmodium berghei [1] came to 80%.
A word on the Tmax: it is the time at which the peak concentration occurs. Broadly, the bioavailability is dose-corrected exposure relative to a reference, in per cent. High values mean good availability, low ones poor availability. In general, clearance refers to the volume of plasma or blood freed of the substance per unit of time. A word on the AUC(0-inf): it is total exposure, with the tail of the curve extrapolated. A higher AUC(0-inf) goes with high exposure. As usually defined, the IC50 is the concentration that gives 50% inhibition. For the molecule `Cc1c(Oc2cnc(C(=O)N3CC(C)(O)C3)cn2)ccc2c1B(O)OC2`, the time of peak concentration (Tmax) in data set [2] amounted to 3.5 h. Besides, the bioavailability in data set [3] turned out to be 96%. Moreover, in data set [4], the clearance is 0.0303 L/h/kg. The molecule also gave an AUC(0-inf) in data set [5] of 21.7 µg·h/mL. For the same molecule, the half-life in data set [6] was 4.6 h. For the same molecule, the survival at 3.7 mg/kg in the data set with Plasmodium berghei [7] was found to be 0%. In addition, the half-maximal inhibitory concentration (IC50) in the data set with Plasmodium falciparum [8] turned out to be 0.036 µM; in the data set with Plasmodium falciparum [9], 0.08 µM; with Plasmodium falciparum [10], 0.064 µM; in the data set on Plasmodium falciparum [11], 0.063 µM. Besides, in the data set with Plasmodium falciparum [12], the “log(ratio)” value is 4.9. Also, the T99.9% in the data set with Plasmodium falciparum [13] came to 30 h. Also, the Activity in the data set with Salmonella typhimurium [14] worked out at 13; in the data set on Salmonella typhimurium [15], 8; with Salmonella typhimurium [16] it was 8; in the data set on Salmonella typhimurium [17], 11; with Salmonella typhimurium [18] it was 14; in the data set on Salmonella typhimurium [19] it was 10. Moreover, the Activity with Lymphocyte [20] is reported as 2%; in the data set on Escherichia coli [21], 41; with Escherichia coli [22], 35; in the data set with Escherichia coli [23], 56; with Escherichia coli [24], 53; in the data set on Lymphocyte [25] it was 1%. Further, the Activity in the data set on Rattus norvegicus came out at 0.03%.
